Results from ChEMBL document CHEMBL4138179, “Design, synthesis and cytotoxic activity of N-Modified oleanolic saponins bearing A glucosamine” (Eur J Med Chem, 2018).

What was measured:
[1] = Drug uptake in human HL60 cell membrane at 15 uM for 15 hrs by DBCO-488-based fluorescence confocal microscopy; type: ADME, cell membranes; settings: hl-60, 15 h
Summary of the method: (§1)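 HL-60 cells treated with azido-bearing compound (15 μM, 15 h); DMSO-diluted control. Cells fixed in 99% alcohol, permeabilized with 0.1% Triton X-100 in PBS for 15 min, then washed. Copper-free labeling with DBCO-488 (2 μM) plus 0.5 mg/mL BSA in PBS for 6 h. RedDot2 nuclear and CellBrite Blue membrane counterstains; imaged by confocal fluorescence microscopy.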

PC-3 = experiment: Cytotoxicity against human PC3 cells assessed as cell growth inhibition after 48 hrs by MTT assay; type: functional, cell-based; settings: PC-3, 48 h
Summary of the method: (§2)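 Cells from ATCC; HL-60 grown in IMDM, PC-3 in RPMI 1640, HT29 in DMEM, each with 10% FBS and penicillin/streptomycin, 37 °C, 5% CO2. Cells incubated without or with compound at the indicated concentrations and times. Mitochondrial MTT reduction read at 570 nm on a plate reader. IC50 given as mean ± SD of at least three independent experiments.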

HL-60 [2] = experiment: Cytotoxicity against human HL60 cells assessed as cell growth inhibition after 48 hrs by MTT assay; type: functional, cell-based; settings: HL-60, 48 h; summary of the method: as §2
HT-29 = experiment: Cytotoxicity against human HT-29 cells assessed as cell growth inhibition after 48 hrs by MTT assay; type: functional, cell-based; settings: HT-29, 48 h; summary of the method: as §2
HL-60 [3] = experiment: Induction of mitochondrial membrane depolarization in human HL60 cells after 24 hrs by JC-1 staining based flow cytometry; type: functional, cell-based
Summary of the method: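 HL-60 cells exposed to a range of compound concentrations under the MTT culture conditions, untreated control included. After 1 day, cells stained with JC-1 (final 2 μM) at 37 °C for 30 min, then harvested. Flow cytometry gives the percentage loss of mitochondrial membrane potential.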

[4] = Drug uptake in human HL60 cells at 15 uM for 15 hrs by DBCO-488 probe based fluorescence confocal microscopy; type: ADME, cell-based; settings: hl-60, 15 h; summary of the method: as §1

Compound | Drug uptake [1] | IC50 (PC-3) | IC50 (HL-60 [2]) | IC50 (HT-29) | Activity (HL-60 [3]) | Drug uptake [4]
C#CCCC(=O)N[C@H]1[C@H](O[C@H]2CC[C@]3(C)[C@H]4CC=C5[C@@H]6CC(C)(C)CC[C@]6(C(=O)O)CC[C@@]5(C)[C@]4(C)CC[C@H]3C2(C)C)O[C@H](CO)[C@@H](O)[C@@H]1O | Active | > 30 µM | 10.6 µM | > 30 µM | – | –
CC1(C)CC[C@]2(C(=O)O)CC[C@]3(C)C(=CC[C@@H]4[C@@]5(C)CC[C@H](O[C@@H]6O[C@H](CO)[C@@H](O)[C@H](O)[C@H]6NC(=O)CN=[N+]=[N-])C(C)(C)[C@@H]5CC[C@]43C)[C@@H]2C1 | Active | 22.4 µM | 9.13 µM | 23.1 µM | – | –
CCCCCCC(=O)N[C@H]1[C@H](O[C@H]2CC[C@]3(C)[C@H]4CC=C5[C@@H]6CC(C)(C)CC[C@]6(C(=O)O)CC[C@@]5(C)[C@]4(C)CC[C@H]3C2(C)C)O[C@H](CO)[C@@H](O)[C@@H]1O | – | > 30 µM | 2.85 µM | > 30 µM | Dose-dependent effect | –
CC1(C)CC[C@]2(C(=O)O)CC[C@]3(C)C(=CC[C@H]4C3(C)CC[C@H]3C(C)(C)[C@@H](O[C@@H]5O[C@H](CO)[C@@H](O)[C@H](O)[C@H]5NC(=O)CCc5cn(-c6cc7ccc(O)cc7oc6=O)nn5)CC[C@@]34C)[C@@H]2C1 (single isomer, unassigned) | – | – | – | – | – | Active
COC(=O)N[C@H]1[C@H](O[C@H]2CC[C@]3(C)[C@H]4CC=C5[C@@H]6CC(C)(C)CC[C@]6(C(=O)O)CC[C@@]5(C)[C@]4(C)CC[C@H]3C2(C)C)O[C@H](CO)[C@@H](O)[C@@H]1O | – | > 30 µM | 11.4 µM | > 30 µM | – | –
CCCCCCCC(=O)N[C@H]1[C@H](O[C@H]2CC[C@]3(C)[C@H]4CC=C5[C@@H]6CC(C)(C)CC[C@]6(C(=O)O)CC[C@@]5(C)[C@]4(C)CC[C@H]3C2(C)C)O[C@H](CO)[C@@H](O)[C@@H]1O | – | 19.4 µM | 1.68 µM | 21.9 µM | – | –
CC1(C)CC[C@]2(C(=O)O)CC[C@]3(C)C(=CC[C@@H]4[C@@]5(C)CC[C@H](O[C@@H]6O[C@H](CO)[C@@H](O)[C@H](O)[C@H]6N)C(C)(C)[C@@H]5CC[C@]43C)[C@@H]2C1 | – | 25 µM | 2.65 µM | > 30 µM | – | –
CCCCCCCCCOC(=O)N[C@H]1[C@H](O[C@H]2CC[C@]3(C)[C@H]4CC=C5[C@@H]6CC(C)(C)CC[C@]6(C(=O)O)CC[C@@]5(C)[C@]4(C)CC[C@H]3C2(C)C)O[C@H](CO)[C@@H](O)[C@@H]1O | – | 16.1 µM | 1.23 µM | 22 µM | – | –
